Test results reported in ChEMBL document CHEMBL4610026, “Design, synthesis and evaluation of protein disulfide isomerase inhibitors with nitric oxide releasing activity” (Bioorg Med Chem Lett, 2020).
Active and inactive are the calls of the source. The calls are words filed in the database; no cut-off is given here.

What was measured:
SH-SY5Y [1] = assay: Antiproliferative activity against human SH-SY5Y cells assessed as cell growth inhibition at 5 uM by CCK-8 assay; type: functional, cell-based
[2] = target: T1, Protein disulfide-isomerase (Bos taurus) (UniProt P05307); details: 0.1 to 50 uM
T1 sequence (whole entry): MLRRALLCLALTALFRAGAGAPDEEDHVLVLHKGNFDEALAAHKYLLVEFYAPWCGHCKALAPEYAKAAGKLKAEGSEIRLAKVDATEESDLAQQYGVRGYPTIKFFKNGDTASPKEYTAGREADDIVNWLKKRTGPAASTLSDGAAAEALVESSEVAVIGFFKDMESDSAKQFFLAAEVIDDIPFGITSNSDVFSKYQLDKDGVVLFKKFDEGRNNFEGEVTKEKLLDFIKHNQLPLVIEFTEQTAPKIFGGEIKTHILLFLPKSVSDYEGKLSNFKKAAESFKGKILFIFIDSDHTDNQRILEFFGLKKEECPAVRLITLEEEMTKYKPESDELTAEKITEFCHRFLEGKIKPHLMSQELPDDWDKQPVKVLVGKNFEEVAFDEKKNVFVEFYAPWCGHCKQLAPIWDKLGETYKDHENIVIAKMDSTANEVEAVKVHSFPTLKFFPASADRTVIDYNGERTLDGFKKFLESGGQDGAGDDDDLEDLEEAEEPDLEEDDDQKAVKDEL

HeLa [3] = assay: Antiproliferative activity against human HeLa cells assessed as cell growth inhibition at 5 uM by CCK-8 assay; type: functional, cell-based
Homo sapiens [4] = species: Homo sapiens; assay: Nitrosylation activity at recombinant PDI (unknown origin) assessed as generation of s-nitrosylated PDI at 50 uM measured after 30 mins in presence of dithiothreitol by biotin switch assay based Western blot analysis
Procedure, shortened: (§1)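 Biotin-switch detection of S-nitrosylated PDI: 400 ng purified recombinant PDI exposed to NO donor (1, 50, 300 or 600 μM) for 30 min, or left untreated.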

SH-SY5Y [5] = assay: Antiproliferative activity against human SH-SY5Y cells assessed as cell growth inhibition by CCK-8 assay; type: functional, cell-based
Homo sapiens [6] = species: Homo sapiens; assay: Nitrosylation activity at recombinant PDI (unknown origin) assessed as generation of S-nitrosylated PDI at 50 uM measured after 30 mins by biotin switch assay based Western blot analysis; procedure, shortened: as §1
HeLa [7] = assay: Antiproliferative activity against human HeLa cells assessed as cell growth inhibition at 600 uM by CCK-8 assay relative to control; type: functional; details: read-out: GI
SH-SY5Y [8] = assay: Antiproliferative activity against human SH-SY5Y cells assessed as cell growth inhibition at 600 uM by CCK-8 assay relative to control; type: functional; details: read-out: GI
HEK-293T = assay: Cytotoxicity against human HEK293T cells assessed as cell growth inhibition; type: cell-based
[9] = target: T1, Protein disulfide-isomerase (Bos taurus); assay: Inhibition of bovine liver PDI at 50 uM preincubated for 30 mins followed by insulin addition for 1 hr by insulin-aggregation assay relative to control
HeLa [10] = assay: Antiproliferative activity against human HeLa cells assessed as cell growth inhibition by CCK-8 assay; type: functional, cell-based
Homo sapiens [11] = species: Homo sapiens; assay: Nitrosylation activity at recombinant PDI (unknown origin) assessed as generation of S-nitrosylated PDI at 600 uM measured after 30 mins by biotin-switch assay based Western blot analysis; procedure, shortened: as §1
[12] = target: T1, Protein disulfide-isomerase (Bos taurus); assay: Inhibition of bovine liver PDI preincubated for 30 mins followed by insulin addition for 1 hr by insulin-aggregation assay
Homo sapiens [13] = species: Homo sapiens; assay: Nitrosylation activity at recombinant PDI (unknown origin) assessed as generation of S-nitrosylated PDI at 600 uM measured after 30 mins in presence of dithiothreitol by biotin switch assay based Western blot analysis; procedure, shortened: as §1

Structure (SMILES)	growth inhibition (GI) (SH-SY5Y [1])	inhibition [2]	growth inhibition (GI) (HeLa [3])	Activity (Homo sapiens [4])	growth inhibition (GI) (SH-SY5Y [5])	Activity (Homo sapiens [6])	inhibition of growth at 600 µM (HeLa [7]) [%]	inhibition of growth at 600 µM (SH-SY5Y [8]) [%]	Activity (HEK-293T)	inhibition [9]	growth inhibition (GI) (HeLa [10])	Activity (Homo sapiens [11])	inhibition [12]	Activity (Homo sapiens [13])
C#CCOC(=O)C1(C)c2[nH]c3ccccc3c2CCN1C(=O)CCl (stereo not given)	Active	Active	Active											
N[C@@H](CCC(=O)N[C@@H](CSN=O)C(=O)NCC(=O)O)C(=O)O [S-NITROSOGLUTATHIONE]				inactive	Active	Active	40	40	Non-Toxic	inactive	Active			
C#CCOC(=O)C1(C)c2[nH]c3ccccc3c2CCN1C(=O)CN(N=O)c1ccccc1 (stereo not given)					Dose-dependent effect		40	40	Non-Toxic	50%	Dose-dependent effect	Active	Dose-dependent effect	inactive
